This passage reports IC50 and GI50 results from ChEMBL document CHEMBL2157921, “Identification of novel 3,5-diarylpyrazoline derivatives containing salicylamide moiety as potential anti-melanoma agents” (Bioorg Med Chem Lett, 2012).

SMILES strings stand for the structures.

Assay [1] is described as follows: Inhibition of mouse full length GST-tagged BRAF V600E mutant using MEK1 as substrate incubated for 1 hr prior to substrate addition measured after 25 min by gel electrophoresis. The method, boiled down: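 Kinase activity was read out as BRAF V600E-mediated phosphorylation of MEK. Results are given as IC50 values.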
Assay [2] is described as follows: Antiproliferative activity against human WM266.4 cells expressing BRAF V600E mutant after 24 hrs by MTT assay. Type of assay: functional. The note with it: WM 266-4, 24 h. (In general: Tetrazolium dyes change colour on reduction, which living cells bring about.)
Assay [3] can be described thus: Antiproliferative activity against human WM1361 cells expressing wild type BRAF after 24 hrs by MTT assay. In kind it is functional, cell-based. The note with it: WM1361, 24 h.
For assay [4], the target named is Serine/threonine-protein kinase B-raf (Homo sapiens, UniProt P15056, V600E). Kind of assay: Inhibition of BRAF V600E mutant in human WM266.4 cells assessed as inhibition of ERK1/2 phosphorylation by ELISA. In kind it is cell-based. In general terms: In an ELISA, binding on a coated surface is turned into a signal by an enzyme label.
Serine/threonine-protein kinase B-raf, sequence (P15056 2-766 V600E limits assumed): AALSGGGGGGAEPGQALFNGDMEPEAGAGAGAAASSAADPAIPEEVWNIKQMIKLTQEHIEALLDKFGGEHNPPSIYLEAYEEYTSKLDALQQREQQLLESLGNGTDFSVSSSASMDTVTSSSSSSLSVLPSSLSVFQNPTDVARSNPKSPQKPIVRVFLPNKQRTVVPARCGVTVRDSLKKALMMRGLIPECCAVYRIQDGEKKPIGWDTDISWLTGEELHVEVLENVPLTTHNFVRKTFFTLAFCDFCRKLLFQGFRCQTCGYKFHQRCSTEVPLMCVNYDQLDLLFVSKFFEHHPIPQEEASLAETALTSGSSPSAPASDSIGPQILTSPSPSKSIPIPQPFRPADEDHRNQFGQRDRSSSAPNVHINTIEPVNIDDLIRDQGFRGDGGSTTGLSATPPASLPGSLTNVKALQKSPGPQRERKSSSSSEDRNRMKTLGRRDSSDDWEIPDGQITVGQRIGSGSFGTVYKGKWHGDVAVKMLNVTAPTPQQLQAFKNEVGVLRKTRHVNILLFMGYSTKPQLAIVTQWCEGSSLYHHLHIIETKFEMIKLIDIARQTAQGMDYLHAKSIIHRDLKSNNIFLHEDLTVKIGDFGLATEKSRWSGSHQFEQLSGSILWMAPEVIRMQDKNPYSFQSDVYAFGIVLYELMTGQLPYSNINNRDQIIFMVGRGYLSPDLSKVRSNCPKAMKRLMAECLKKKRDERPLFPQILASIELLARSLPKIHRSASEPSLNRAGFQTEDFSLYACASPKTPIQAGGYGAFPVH
Assay [5] has as its target Epidermal growth factor receptor (Homo sapiens, UniProt P00533). Nature of the assay: Inhibition of EGFR.
The target in assay [6] is Receptor tyrosine-protein kinase erbB-2 (Homo sapiens, UniProt P04626). Kind of assay: Inhibition of HER2.
Receptor tyrosine-protein kinase erbB-2, sequence (P04626 whole entry): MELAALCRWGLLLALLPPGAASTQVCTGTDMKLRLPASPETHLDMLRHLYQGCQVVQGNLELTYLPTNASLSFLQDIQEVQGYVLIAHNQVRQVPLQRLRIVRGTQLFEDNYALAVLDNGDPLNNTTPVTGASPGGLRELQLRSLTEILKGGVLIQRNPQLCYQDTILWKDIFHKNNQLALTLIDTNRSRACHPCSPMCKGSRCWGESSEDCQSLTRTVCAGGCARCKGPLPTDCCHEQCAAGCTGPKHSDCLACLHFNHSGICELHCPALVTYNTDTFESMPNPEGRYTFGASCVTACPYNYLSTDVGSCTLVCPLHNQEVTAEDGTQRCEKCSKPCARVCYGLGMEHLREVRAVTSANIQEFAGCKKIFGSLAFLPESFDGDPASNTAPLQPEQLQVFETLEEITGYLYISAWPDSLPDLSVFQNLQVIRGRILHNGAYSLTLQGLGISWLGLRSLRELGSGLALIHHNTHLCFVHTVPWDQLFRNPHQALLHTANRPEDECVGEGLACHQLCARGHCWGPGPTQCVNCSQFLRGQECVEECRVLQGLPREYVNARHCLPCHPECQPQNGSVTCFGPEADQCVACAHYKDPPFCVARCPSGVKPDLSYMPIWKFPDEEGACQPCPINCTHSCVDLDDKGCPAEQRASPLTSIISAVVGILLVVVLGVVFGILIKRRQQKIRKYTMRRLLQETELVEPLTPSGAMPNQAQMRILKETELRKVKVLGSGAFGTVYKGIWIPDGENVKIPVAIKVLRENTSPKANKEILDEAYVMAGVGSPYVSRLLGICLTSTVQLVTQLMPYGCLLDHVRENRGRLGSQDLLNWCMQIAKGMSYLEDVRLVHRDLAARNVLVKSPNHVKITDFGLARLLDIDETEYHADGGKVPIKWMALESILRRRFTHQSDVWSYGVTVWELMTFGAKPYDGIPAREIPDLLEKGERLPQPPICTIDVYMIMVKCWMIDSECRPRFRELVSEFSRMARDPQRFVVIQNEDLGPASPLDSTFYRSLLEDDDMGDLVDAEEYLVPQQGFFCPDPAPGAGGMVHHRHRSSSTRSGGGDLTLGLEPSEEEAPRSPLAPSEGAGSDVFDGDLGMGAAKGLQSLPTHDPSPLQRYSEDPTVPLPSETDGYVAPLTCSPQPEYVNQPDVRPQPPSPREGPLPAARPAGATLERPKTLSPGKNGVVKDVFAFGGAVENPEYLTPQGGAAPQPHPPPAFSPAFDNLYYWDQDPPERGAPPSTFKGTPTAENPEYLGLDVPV
A short description of assay [7]: Inhibition of bovine FAK isolated from brain after 20 mins by turbidimetric analysis. On the set-up: species or system Bos taurus.
For another assay, the target named is T1, Aurora kinase A (Homo sapiens, UniProt O14965).
T1 sequence (O14965 whole entry): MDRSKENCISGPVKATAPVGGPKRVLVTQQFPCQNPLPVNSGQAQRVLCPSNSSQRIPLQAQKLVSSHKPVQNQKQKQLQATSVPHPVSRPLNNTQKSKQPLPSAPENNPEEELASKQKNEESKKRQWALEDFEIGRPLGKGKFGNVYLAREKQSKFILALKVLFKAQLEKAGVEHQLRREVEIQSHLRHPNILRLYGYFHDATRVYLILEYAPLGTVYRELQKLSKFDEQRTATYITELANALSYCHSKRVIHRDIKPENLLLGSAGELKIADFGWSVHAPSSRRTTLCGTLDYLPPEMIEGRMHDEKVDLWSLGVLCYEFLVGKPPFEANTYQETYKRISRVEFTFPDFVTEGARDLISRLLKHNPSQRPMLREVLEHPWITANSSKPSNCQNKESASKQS
Nature of the assay: Inhibition of human recombinant Aurora A kinase using PLK as substrate incubated for 15 mins prior to substrate addition measured after 60 mins by immunofluorescence method.

For assay [8], the target named is Vascular endothelial growth factor receptor 2 (Homo sapiens, UniProt P35968). Nature of the assay: Inhibition of VEGFR2 using gastrin as substrate after 60 mins by immunofluorescence method.
Vascular endothelial growth factor receptor 2, sequence (P35968 whole entry): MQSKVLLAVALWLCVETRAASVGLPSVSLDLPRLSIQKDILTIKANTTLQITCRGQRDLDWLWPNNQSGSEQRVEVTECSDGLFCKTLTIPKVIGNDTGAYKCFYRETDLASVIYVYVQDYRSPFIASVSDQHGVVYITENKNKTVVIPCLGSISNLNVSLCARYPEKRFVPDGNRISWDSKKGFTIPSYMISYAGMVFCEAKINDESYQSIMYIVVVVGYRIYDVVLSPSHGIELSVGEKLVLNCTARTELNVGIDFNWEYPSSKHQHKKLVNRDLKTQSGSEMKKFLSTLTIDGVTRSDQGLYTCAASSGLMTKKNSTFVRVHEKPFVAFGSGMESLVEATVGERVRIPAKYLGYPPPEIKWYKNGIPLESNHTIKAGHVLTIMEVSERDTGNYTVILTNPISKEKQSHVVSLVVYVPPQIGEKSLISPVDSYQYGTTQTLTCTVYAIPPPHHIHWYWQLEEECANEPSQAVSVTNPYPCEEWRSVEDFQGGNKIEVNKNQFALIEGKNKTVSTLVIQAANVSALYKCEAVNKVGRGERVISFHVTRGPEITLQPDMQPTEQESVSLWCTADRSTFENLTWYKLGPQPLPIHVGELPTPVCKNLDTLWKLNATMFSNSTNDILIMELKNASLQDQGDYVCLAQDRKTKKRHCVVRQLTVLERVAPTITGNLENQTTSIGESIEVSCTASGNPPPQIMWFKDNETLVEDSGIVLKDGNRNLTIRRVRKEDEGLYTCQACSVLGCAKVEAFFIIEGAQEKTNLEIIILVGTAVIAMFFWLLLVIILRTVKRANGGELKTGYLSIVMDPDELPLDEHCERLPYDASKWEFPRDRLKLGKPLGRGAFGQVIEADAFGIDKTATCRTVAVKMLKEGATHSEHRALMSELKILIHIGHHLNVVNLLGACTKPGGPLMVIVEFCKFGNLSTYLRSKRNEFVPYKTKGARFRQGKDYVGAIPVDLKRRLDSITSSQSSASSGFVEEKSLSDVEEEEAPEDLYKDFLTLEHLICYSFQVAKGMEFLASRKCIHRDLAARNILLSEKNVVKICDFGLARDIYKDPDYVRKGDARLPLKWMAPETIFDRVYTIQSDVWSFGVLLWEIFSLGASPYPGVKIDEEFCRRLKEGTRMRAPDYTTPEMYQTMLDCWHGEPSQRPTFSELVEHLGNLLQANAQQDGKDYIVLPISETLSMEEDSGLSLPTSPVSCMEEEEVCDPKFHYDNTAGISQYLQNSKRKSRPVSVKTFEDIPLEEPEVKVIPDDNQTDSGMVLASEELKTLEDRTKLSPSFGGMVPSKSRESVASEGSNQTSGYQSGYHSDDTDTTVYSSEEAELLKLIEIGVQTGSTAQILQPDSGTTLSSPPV

Epidermal growth factor receptor, sequence (P00533 whole entry): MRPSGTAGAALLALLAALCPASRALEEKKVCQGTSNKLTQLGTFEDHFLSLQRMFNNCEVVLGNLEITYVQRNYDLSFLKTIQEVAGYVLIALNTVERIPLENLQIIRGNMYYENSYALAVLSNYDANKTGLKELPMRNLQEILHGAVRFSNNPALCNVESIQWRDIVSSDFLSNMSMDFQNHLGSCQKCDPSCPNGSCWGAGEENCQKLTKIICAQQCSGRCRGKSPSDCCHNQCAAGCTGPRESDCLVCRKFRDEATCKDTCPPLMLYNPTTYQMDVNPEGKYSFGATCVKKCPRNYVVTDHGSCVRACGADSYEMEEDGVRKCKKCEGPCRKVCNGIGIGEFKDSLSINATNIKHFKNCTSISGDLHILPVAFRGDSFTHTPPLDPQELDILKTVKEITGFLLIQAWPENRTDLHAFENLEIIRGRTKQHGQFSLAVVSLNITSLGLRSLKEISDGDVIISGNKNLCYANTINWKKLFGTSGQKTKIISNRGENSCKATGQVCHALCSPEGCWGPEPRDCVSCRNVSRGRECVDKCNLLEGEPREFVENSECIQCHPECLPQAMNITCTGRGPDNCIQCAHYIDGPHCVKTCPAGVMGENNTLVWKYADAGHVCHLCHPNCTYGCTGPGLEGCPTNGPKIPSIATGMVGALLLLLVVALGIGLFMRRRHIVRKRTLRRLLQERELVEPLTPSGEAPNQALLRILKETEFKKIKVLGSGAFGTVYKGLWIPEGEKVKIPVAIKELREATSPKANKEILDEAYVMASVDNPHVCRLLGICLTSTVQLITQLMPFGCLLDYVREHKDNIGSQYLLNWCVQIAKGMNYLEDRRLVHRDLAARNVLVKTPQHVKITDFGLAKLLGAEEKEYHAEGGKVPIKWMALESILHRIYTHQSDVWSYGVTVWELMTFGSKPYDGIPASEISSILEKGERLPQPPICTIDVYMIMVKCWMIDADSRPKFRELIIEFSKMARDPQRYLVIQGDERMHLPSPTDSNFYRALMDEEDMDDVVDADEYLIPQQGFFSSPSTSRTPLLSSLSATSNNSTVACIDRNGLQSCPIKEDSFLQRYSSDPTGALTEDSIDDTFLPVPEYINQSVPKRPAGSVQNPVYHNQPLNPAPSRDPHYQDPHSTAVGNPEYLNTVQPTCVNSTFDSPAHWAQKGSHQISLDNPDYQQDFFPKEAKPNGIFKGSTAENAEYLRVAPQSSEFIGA

As usually defined, the IC50 is the concentration at which inhibition is half-maximal. A word on the GI50: it is the concentration at which growth is held to half of that of the control. In turn, `COc1ccc(C2=NN(C(=O)c3ccc(Cl)cc3O)C(c3ccc(OCc4ccccc4)cc3)C2)cc1` (centres undefined) returned an IC50 in assay [1] of 5.01 µM. Further, in assay [2], the GI50 worked out at 7.89 µM.

On to `COc1ccc(C2=NN(C(=O)c3cc(OC)ccc3O)C(c3ccc(Br)cc3)C2)cc1` (centres undefined), for which, in [1], the IC50 came out at 6.94 µM. Growth in assay [2] was halved (GI50) at 12.9 µM.

In [1], `COc1ccc(C2=NN(C(=O)c3cc(Cl)ccc3O)C(c3ccc(Cl)cc3)C2)cc1` (centres undefined) returned an IC50 of 0.57 µM. For the same molecule, it took 1.52 µM to inhibit growth in assay [2] by half (GI50).

With `COc1ccc(C2=NN(C(=O)c3ccc(Cl)cc3O)C(c3ccc(Cl)cc3)C2)cc1` (centres undefined), the IC50 is 0.16 µM in [1]; 0.81 µM in [4]; 10.5 µM in assay [5]; > 25 µM in assay [6]; > 25 µM in [7]; > 25 µM at Aurora kinase A. In assay [8], the IC50 is > 25 µM. The GI50 was found to be 0.24 µM in assay [2] and 12.1 µM in assay [3].

In the case of `COc1ccc(C2=NN(C(=O)c3cc(Br)ccc3O)C(c3ccc(Cl)cc3)C2)cc1` (centres undefined), the midpoint of inhibition in assay [1], the IC50, lay at 1.21 µM. The same molecule registered a 50% growth inhibitory concentration (GI50) in assay [2] of 2.39 µM.

For `COc1ccc(C2=NN(C(=O)c3cc(I)ccc3O)C(c3ccc(Cl)cc3)C2)cc1` (centres undefined), in assay [1], half-maximal inhibition (IC50) required 1.3 µM. Moreover, in assay [2], growth was halved (GI50) at 3.27 µM.

As to `COc1ccc(C2=NN(C(=O)c3cc(OC)ccc3O)C(c3ccc(Cl)cc3)C2)cc1` (centres undefined), in [1], it took 3.72 µM to reach half-maximal inhibition (IC50). In assay [2], the GI50 amounted to 5.04 µM.

The molecule `COc1ccc(C2=NN(C(=O)c3cc(Cl)ccc3O)C(c3ccc(OCc4ccccc4)cc3)C2)cc1` (centres undefined) returned an IC50 in assay [1] of 5.69 µM. Also, growth in assay [2] was halved (GI50) at 12.9 µM.

For `COc1ccc(C2=NN(C(=O)c3cc(Br)ccc3O)C(c3ccc(OCc4ccccc4)cc3)C2)cc1` (centres undefined), the IC50 in assay [1] is 7.22 µM. This molecule displayed a GI50 in [2] of 12.9 µM.

Molecule `COc1ccc(C2=NN(C(=O)c3cc(I)ccc3O)C(c3ccc(OCc4ccccc4)cc3)C2)cc1` (centres undefined) returned an IC50 in assay [1] of 5.9 µM. The molecule further yielded a GI50 in assay [2] of 13 µM.

On to `COc1ccc(C2=NN(C(=O)c3cc(OC)ccc3O)C(c3ccc(OCc4ccccc4)cc3)C2)cc1` (centres undefined), for which, in assay [1], the concentration for half-maximal inhibition (IC50) came to 10.3 µM. This molecule yielded a GI50 in assay [2] of 13.9 µM.

Molecule `COc1ccc(C2=NN(C(=O)c3cc(Cl)ccc3O)C(c3ccc(OC)cc3)C2)cc1` (centres undefined) yielded an IC50 in assay [1] of 9.3 µM. The same molecule had a concentration for 50% growth inhibition (GI50) in assay [2] of 12.6 µM.

`COc1ccc(C2=NN(C(=O)c3ccc(Cl)cc3O)C(c3ccc(OC)cc3)C2)cc1` (centres undefined) displayed an IC50 in [1] of 7.04 µM. The concentration for 50% growth inhibition (GI50) in assay [2] is 13.3 µM.

`COc1ccc(C2=NN(C(=O)c3cc(Br)ccc3O)C(c3ccc(OC)cc3)C2)cc1` (centres undefined): the IC50 in [1] is 4.92 µM. This molecule also came in with a GI50 in assay [2] of 18.4 µM.

`COc1ccc(C2=NN(C(=O)c3cc(I)ccc3O)C(c3ccc(OC)cc3)C2)cc1` (centres undefined): in [1], the IC50 came out at 13.3 µM. In [2], this molecule displayed a GI50 of 15.6 µM.

As for `COc1ccc(C2=NN(C(=O)c3cc(OC)ccc3O)C(c3ccc(OC)cc3)C2)cc1` (centres undefined), in [1], the 50% inhibitory concentration (IC50) was found to be 8.38 µM. Besides, the GI50 in assay [2] was > 20 µM.

As for `COc1ccc(C2=NN(C(=O)c3cc(Cl)ccc3O)C(c3ccc(Br)cc3)C2)cc1` (centres undefined), it took 2.51 µM to reach half-maximal inhibition in assay [1] (IC50). Further, growth in assay [2] was halved (GI50) at 3.48 µM.

`COc1ccc(C2=NN(C(=O)c3ccc(Cl)cc3O)C(c3ccc(Br)cc3)C2)cc1` (centres undefined): in assay [1], it took 1.38 µM to reach half-maximal inhibition (IC50). Besides, in [2], the GI50 was 2.89 µM.

In [1], `COc1ccc(C2=NN(C(=O)c3cc(Br)ccc3O)C(c3ccc(Br)cc3)C2)cc1` (centres undefined) showed an IC50 of 3.69 µM. For the same molecule, the GI50 in [2] turned out to be 7.4 µM.

In [1], `COc1ccc(C2=NN(C(=O)c3cc(I)ccc3O)C(c3ccc(Br)cc3)C2)cc1` (centres undefined) had an IC50 of 4.1 µM. This molecule also yielded a GI50 in assay [2] of 7.35 µM.

Take `CNC(=O)c1cc(Oc2ccc(NC(=O)Nc3ccc(Cl)c(C(F)(F)F)c3)cc2)ccn1` [SORAFENIB]: half-maximal inhibition in [1] (IC50) required 0.06 µM. Moreover, the GI50 in [2] turned out to be 8.1 µM.
